From ChEMBL document CHEMBL1155154, “Target gene sequencing to characterize the penicillin G susceptibility of Neisseria meningitidis” (2007)

Key:
Assay type in all cases: functional
[1] = test system: Neisseria meningitidis; experiment: Antimicrobial activity against Neisseria meningitidis isolates harboring penA 30 allele encoding PBP2 mutant
Outline: (§1)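 Penicillin G MICs were determined for N. meningitidis isolates grouped by penA allele, with the PBP2 C-terminal region (amino acids 441 to 574) deduced from penA sequencing. Values are geometric mean MICs with lower and upper 95% confidence limits, calculated only for alleles represented by at least five isolates.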

[2] = test system: Neisseria meningitidis; experiment: Antimicrobial activity against Neisseria meningitidis isolates harboring penA 17 allele encoding PBP2 mutant; outline: as §1
[3] = test system: Neisseria meningitidis; experiment: Antimicrobial activity against Neisseria meningitidis isolates harboring penA 33 allele encoding PBP2 mutant; outline: as §1
[4] = test system: Neisseria meningitidis; experiment: Antimicrobial activity against Neisseria meningitidis isolates harboring penA 52 allele encoding PBP2 mutant; outline: as §1
[5] = test system: Neisseria meningitidis; experiment: Antimicrobial activity against Neisseria meningitidis isolates harboring penA 14 allele encoding PBP2 mutant; outline: as §1
[6] = test system: Neisseria meningitidis; experiment: Antimicrobial activity against Neisseria meningitidis isolates harboring penA 12 allele encoding PBP2 mutant; outline: as §1
[7] = test system: Neisseria meningitidis; experiment: Antimicrobial activity against Neisseria meningitidis isolates harboring penA 19 allele encoding PBP2 mutant; outline: as §1
[8] = test system: Neisseria meningitidis; experiment: Antimicrobial activity against Neisseria meningitidis isolates harboring penA 111 allele encoding PBP2 P551 mutant; outline: as §1
[9] = test system: Neisseria meningitidis; experiment: Antimicrobial activity against Neisseria meningitidis isolates harboring penA 23 allele encoding PBP2 mutant; outline: as §1
[10] = test system: Neisseria meningitidis; experiment: Antimicrobial activity against Neisseria meningitidis isolates harboring penA 83 allele encoding PBP2 mutant; outline: as §1
[11] = test system: Neisseria meningitidis; experiment: Antimicrobial activity against Neisseria meningitidis isolates harboring penA 5 allele encoding PBP2 mutant; outline: as §1
[12] = test system: Neisseria meningitidis; experiment: Antimicrobial activity against Neisseria meningitidis isolates harboring penA 42 allele encoding PBP2 mutant; outline: as §1
[13] = test system: Neisseria meningitidis; experiment: Antimicrobial activity against Neisseria meningitidis isolates harboring penA 13 allele encoding PBP2 mutant; outline: as §1
[14] = test system: Neisseria meningitidis; experiment: Antimicrobial activity against Neisseria meningitidis isolates harboring penA 57 allele encoding PBP2 mutant; outline: as §1
[15] = test system: Neisseria meningitidis; experiment: Antimicrobial activity against Neisseria meningitidis isolates harboring penA 34 allele encoding PBP2 mutant; outline: as §1
[16] = test system: Neisseria meningitidis; experiment: Antimicrobial activity against Neisseria meningitidis isolates harboring penA 18 allele encoding PBP2 mutant; outline: as §1
[17] = test system: Neisseria meningitidis; experiment: Antimicrobial activity against Neisseria meningitidis isolates harboring penA 1 allele encoding PBP2 mutant; outline: as §1
[18] = test system: Neisseria meningitidis; experiment: Antimicrobial activity against Neisseria meningitidis isolates harboring penA 2 allele encoding PBP2 mutant; outline: as §1
[19] = test system: Neisseria meningitidis; experiment: Antimicrobial activity against Neisseria meningitidis isolates harboring penA 7 allele encoding PBP2 mutant; outline: as §1
[20] = test system: Neisseria meningitidis; experiment: Antimicrobial activity against Neisseria meningitidis isolates harboring penA 20 allele encoding PBP2 mutant; outline: as §1
[21] = test system: Neisseria meningitidis; experiment: Antimicrobial activity against Neisseria meningitidis isolates harboring penA 81 allele encoding PBP2 mutant; outline: as §1
[22] = test system: Neisseria meningitidis; experiment: Antimicrobial activity against Neisseria meningitidis isolates harboring penA 16 allele encoding PBP2 mutant; outline: as §1
[23] = test system: Neisseria meningitidis; experiment: Antimicrobial activity against Neisseria meningitidis isolates harboring penA 9 allele encoding PBP2 mutant; outline: as §1
[24] = test system: Neisseria meningitidis; experiment: Antimicrobial activity against Neisseria meningitidis isolates harboring penA 27 allele encoding PBP2 mutant; outline: as §1
[25] = test system: Neisseria meningitidis; experiment: Antimicrobial activity against Neisseria meningitidis isolates harboring penA 22 allele encoding PBP2 mutant; outline: as §1
[26] = test system: Neisseria meningitidis; experiment: Antimicrobial activity against Neisseria meningitidis isolates harboring penA 15 allele encoding PBP2 mutant; outline: as §1
[27] = test system: Neisseria meningitidis; experiment: Antimicrobial activity against Neisseria meningitidis isolates harboring penA 4 allele encoding PBP2 mutant; outline: as §1
[28] = test system: Neisseria meningitidis; experiment: Antimicrobial activity against Neisseria meningitidis isolates harboring penA 3 allele encoding PBP2 mutant; outline: as §1
[29] = test system: Neisseria meningitidis; experiment: Antimicrobial activity against Neisseria meningitidis isolates harboring penA 29 allele encoding PBP2 mutant; outline: as §1
[30] = test system: Neisseria meningitidis; experiment: Antimicrobial activity against Neisseria meningitidis isolates harboring penA 11 allele encoding PBP2 mutant; outline: as §1
[31] = test system: Neisseria meningitidis; experiment: Antimicrobial activity against Neisseria meningitidis isolates harboring penA 25 allele encoding PBP2 mutant; outline: as §1

Measured: MIC

CC1(C)S[C@@H]2[C@H](NC(=O)Cc3ccccc3)C(=O)N2[C@H]1C(=O)O [PENICILLIN G]
0.19 µg/mL: [21]
0.008 µg/mL: [14] | [17]
0.015 µg/mL: [11] | [18]
0.094 µg/mL: [8] | [12] | [16] | [20] | [26] | [29] | [30]
0.032 µg/mL: [15] | [24] | [27]
0.023 µg/mL: [10] | [25]
0.125 µg/mL: [1] | [2] | [3] | [13]
0.064 µg/mL: [4] | [5] | [6] | [7] | [9] | [19] | [23] | [31]
0.047 µg/mL: [22]
0.004 µg/mL: [28]
